Experimental data as given in ChEMBL document CHEMBL1649417, “α,β-Unsaturated carbonyl system of chalcone-based derivatives is responsible for broad inhibition of proteasomal activity and preferential killing of human papilloma virus (HPV) positive cervical cancer cells” (J Med Chem, 2011).
The source made the active and inactive calls. The calls are words filed in the database; no cut-off is given here.

Assays:
HeLa [1] = assay: Inhibition of proteasome activity in human HeLa cells assessed as induction of ubiquitinG76V-FL reporter level at 5 nM after 8 hrs by luciferase assay; details: 1 µM, in the assay text read “at 1 µM” for “at 5 nM”
Summary of the method: (§1)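 HeLa transiently transfected with Ub(G76V)4-FL or CMV-FL control, replated 24 h later at 1×10^4 cells/well, drug added after 18 h attachment. Luciferase measured in cell lysate, RLU expressed as % of control; SE from three independent experiments.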

HeLa [2] = assay: Inhibition of proteasome activity in human HeLa cells assessed as induction of ubiquitinG76V-FL reporter level at 1 uM after 8 hrs by luciferase assay; summary of the method: as §1
[3] = Inhibition of trypsin-like activity of 20S proteasome isolated from human LCL after 30 mins by fluorimetric analysis
Summary of the method: (§2)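 Semipurified proteasome from lymphoblastoid cells: glass-bead lysis in Tris pH 7.5/MgCl2/DTT/2 mM ATP/sucrose buffer, differential and 100,000g ultracentrifugation. Preincubated with inhibitor 30 min at 37°C, then 45 min at 37°C with Suc-LLVY-AMC (chymotrypsin-like), Boc-LRR-AMC (trypsin-like) or Ac-YVAD-AMC (caspase/PGPH-like) in 50 mM Tris pH 7.5, 5 mM MgCl2, 1 mM DTT. Quenched with 1% SDS; ex 380/em 440 nm; percent inhibition versus untreated.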

[4] = Inhibition of calpain up to 50 uM by fluorometric analysis
HeLa [5] = assay: Increase of polyubiquitinated accumulation in human HeLa cells at 10 uM after 8 hrs by immunoblotting; type: functional, cell-based
Summary of the method: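 HeLa cells treated 8 h with or without compound, then lysates immunoblotted for poly-ubiquitinated proteins; β-actin antibody to confirm equal loading; bortezomib positive control.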

CaSki (Homo sapiens) = assay: Cytotoxicity against CaSki transformed human cervical carcinoma cells after 48 hrs by XTT assay
[6] = Inhibition of PGPH-like activity of 20S proteasome isolated from human LCL after 30 mins by fluorimetric analysis; summary of the method: as §2
[7] = Cytotoxicity against human keratinocytes assessed as effect on cell viability at 1.6 to 25 uM after 48 hrs by XTT assay; type: cell-based; details: keratinocyte
Summary of the method: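 Primary keratinocytes cultured in defined Keratinocyte-SFM, treated 48 h at the indicated concentrations, 1,000 cells/well. XTT reagent for 4 h, absorbance at 450 nm; viability plotted as fraction of untreated control cultures; triplicate.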

SiHa = assay: Cytotoxicity against HPV16 transformed human SiHa cells after 48 hrs by XTT assay; type: functional, cell-based
Summary of the method: (§3)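 ATCC lines grown in DMEM with 10% FBS, penicillin/streptomycin, 5% CO2; 1,000 cells/well exposed to compound (HeLa and CaSki tested over 100 to 0.01 µM). After treatment, XTT labeling mixture for 4 h, absorbance at 450 nm. Triplicate runs; IC50 is the average of three independent determinations.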

[8] = Inhibition of chymotrypsin-like activity of 20S proteasome isolated from human LCL after 30 mins by fluorimetric analysis; summary of the method: as §2
HeLa [9] = assay: Cytotoxicity against HPV18 transformed human HeLa cells after 48 hrs by XTT assay; type: functional, cell-based; summary of the method: as §3
ME-180 = assay: Cytotoxicity against HPV58 transformed human ME180 cells after 48 hrs by XTT assay; type: functional, cell-based; summary of the method: as §3
[10] = biological target: Cathepsin D (Homo sapiens) (UniProt P07339); assay: Inhibition of cathepsin D up to 50 uM by fluorometric analysis
Cathepsin D (Homo sapiens), sequence (P07339 65-162 limits assumed): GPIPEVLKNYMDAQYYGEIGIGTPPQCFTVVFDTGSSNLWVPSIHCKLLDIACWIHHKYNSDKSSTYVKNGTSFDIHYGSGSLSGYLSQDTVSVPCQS
Cathepsin D (Homo sapiens), sequence (P07339 169-412 limits assumed): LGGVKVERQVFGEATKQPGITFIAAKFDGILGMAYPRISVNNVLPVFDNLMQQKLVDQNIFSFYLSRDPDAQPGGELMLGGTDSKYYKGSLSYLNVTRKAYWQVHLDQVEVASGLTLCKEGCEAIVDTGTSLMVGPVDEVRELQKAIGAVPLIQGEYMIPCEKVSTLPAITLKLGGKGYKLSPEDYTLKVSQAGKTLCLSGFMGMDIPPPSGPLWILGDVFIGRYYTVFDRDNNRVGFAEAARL

Row | Compound | Activity (HeLa [5]) | IC50 (CaSki (Homo sapiens)) | IC50 (HeLa [9]) | further results
1 | CC(C)C[C@H](NC(=O)[C@H](Cc1ccccc1)NC(=O)c1cnccn1)B(O)O | – | – | – | inhibition (HeLa [1]): Active; inhibition (HeLa [2]): Active
2 | O=C1/C(=C/c2ccc(Cl)c(Cl)c2)CN(C(=O)N[C@@H](Cc2ccccc2)C(=O)O)C/C1=C\c1ccc(Cl)c(Cl)c1 | Active | 1.5 µM | 0.32 µM | IC50 [3]: 6.6 µM; inhibition [4]: inactive; inhibition (HeLa [1]): Active; IC50 [6]: 6.2 µM; Activity [7]: Non-toxic; Activity (SiHa): Dose-dependent effect; IC50 [8]: 4.8 µM; Activity (ME-180): Dose-dependent effect; inhibition [10]: inactive; inhibition (HeLa [2]): Active
3 | CC(C)C[C@H](NC(=O)N1C/C(=C\c2ccc(Cl)c(Cl)c2)C(=O)/C(=C/c2ccc(Cl)c(Cl)c2)C1)C(=O)O | Active | 20 µM | 10 µM | IC50 [3]: > 10 µM; IC50 [6]: > 10 µM; IC50 [8]: 9.3 µM
4 | N=C(N)NCCC[C@H](NC(=O)N1C/C(=C\c2ccc(Cl)c(Cl)c2)C(=O)/C(=C/c2ccc(Cl)c(Cl)c2)C1)C(=O)N[C@@H](CCCCN)C(=O)O | – | > 50 µM | > 50 µM | –
5 | O=C1/C(=C/c2ccc(Cl)c(Cl)c2)CN(C(=O)N[C@@H](Cc2ccccc2)C(=O)N[C@@H](Cc2ccc(O)cc2)C(=O)O)C/C1=C\c1ccc(Cl)c(Cl)c1 | – | > 50 µM | > 50 µM | –
6 | CN1C/C(=C\c2ccc(B(O)O)cc2)C(=O)/C(=C/c2ccc(B(O)O)cc2)C1 | – | 9 µM | 8 µM | –
7 | NCCCC[C@H](NC(=O)N1C/C(=C\c2ccc(Cl)c(Cl)c2)C(=O)/C(=C/c2ccc(Cl)c(Cl)c2)C1)C(=O)O | – | > 50 µM | > 50 µM | –
8 | O=C(O)CC[C@H](NC(=O)N1C/C(=C\c2ccc(Cl)c(Cl)c2)C(=O)/C(=C/c2ccc(Cl)c(Cl)c2)C1)C(=O)N[C@@H](CC(=O)O)C(=O)O | – | > 50 µM | > 50 µM | –
9 | O=C1/C(=C/c2ccc(Cl)c(Cl)c2)CN(C(=O)N[C@@H](Cc2ccc(O)cc2)C(=O)O)C/C1=C\c1ccc(Cl)c(Cl)c1 | Active | 10 µM | 10 µM | IC50 [3]: 8.4 µM; IC50 [6]: > 10 µM; IC50 [8]: 4.2 µM
10 | O=C(O)CC[C@H](NC(=O)N1C/C(=C\c2ccc(Cl)c(Cl)c2)C(=O)/C(=C/c2ccc(Cl)c(Cl)c2)C1)C(=O)O | inactive | > 50 µM | > 50 µM | –
11 | N=C(N)NCCC[C@H](NC(=O)[C@H](CCCCN)NC(=O)N1C/C(=C\c2ccc(Cl)c(Cl)c2)C(=O)/C(=C/c2ccc(Cl)c(Cl)c2)C1)C(=O)O | – | > 50 µM | > 50 µM | –
